Measured values: paper PMC1976451 (Nucleic Acids Research, 2007)
“Also recorded” adds a separate entry of the source.

Key:
[1] = test system: human β-globin thalassemic intron 2 mutated splice site at nucleotide 705 (pLuc705 cells); test: Nuclear activity assay; type: cell-based; details: 24 h; for luciferase activity over the background: 1 μM, OptiMEM with or without 10% serum, RLU per microgram protein; for relative nuclear antisense activity in the oligoarginine, RX, RXR and RB panels: 1 and 5 μM; for luciferase activity compared with conjugates with 8 and 7 repeats: 10 μM; for luciferase activity in 60% serum: 60% serum-containing medium; for reduction of luciferase activity in 10% serum: versus 0% serum, R9−PMO data not shown
Summary of the method: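 Splice-correction luciferase assay in pLuc705 cells, seeded 20 h before at 30 000 cells/well. Cells washed, then treated 24 h with conjugate at 1, 5 or 10 μM in OptiMEM with 0, 10, 30 or 60% serum. Lysed 30 min at 4°C, clarified at 1000g, and luminescence read after adding luciferase reagent. RLU normalised per μg protein (BCA). Mean ± SD of 6–9 points, three independent experiments.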

pLuc705 cells [2] = test: MTT cell viability assay; type: cell-based, human; details: for inhibition of cell proliferation by monomers: 500 μM each, individually or in combination
Summary of the method: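 pLuc705 cells seeded 20 h before at 9000 cells/well. Exposed 24 h to 0, 2, 10, 20, 40 or 60 μM conjugate in OptiMEM with 10% serum; arginine and X monomers given at 500 μM alone or combined. Phase images taken first, then MTT at 0.5 mg/ml final for 4 h at 37°C and DMSO/0.01M HCl 10 min. A540 read; % viability relative to mean of untreated wells; six points, two experiments.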

pLuc705 cells [3] = test: Microscopic images of treated cells; type: cell-based, human; details: 60 μM, OptiMEM with 10% serum, 24 h, ×100
Summary of the method: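 pLuc705 cells seeded at 9000 cells/well 20 h before treatment, then exposed 24 h to conjugate or vehicle in OptiMEM with 10% serum. Phase-contrast images were taken directly in culture medium on an inverted microscope, before the MTT read-out on the same wells.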

pLuc705 cells [4] = test: Propidium iodide membrane integrity; type: cell-based, human; details: for membrane damage / PI histogram shift with 0.5 or 5 h treatment: 60 μM, 0.5 and 5 h; for effect of addition of 10% serum on membrane toxicity: (RX)8−PMO data not shown; for effect on membrane integrity at higher concentrations: up to 60 µM tested
[5] = test system: fresh rat red blood cells; test: Hemolysis assay; type: cell-based; details: 60 μM, 1 h at 37°C, hemoglobin release (absorbance at 540 nm); four data points from two independent experiments
Summary of the method: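 Fresh rat blood red cells exposed 1 h at 37°C to conjugate at 60 μM, with PBS as background and 0.005% TX-100 as positive control. Released hemoglobin read as absorbance at 540 nm. Mean ± SD of four data points from two independent experiments.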

[6] = cited from earlier work
pLuc705 cells [7] = test: Cell uptake assay; type: cell-based, human; details: 2 μM, media containing 30 and 60% serum
Summary of the method: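 pLuc705 cells (HeLa stably carrying luciferase interrupted by β-globin intron 2 with mutated splice site at 705) seeded 20 h before at 100 000 cells/well. Treated 24 h with 2 μM 3′-carboxyfluorescein-tagged conjugate in OptiMEM with 0, 10, 30 or 60% serum. Trypsin 10 min at 37°C strips membrane-bound material, then cells are washed and analysed by flow cytometry. Mean fluorescence ± SD, six points, two independent experiments.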

human liver HepG2 cells = test: MTT toxicity in HepG2 cells; type: cell-based; details: up to 60 μM, data not shown
Summary of the method: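 HepG2 cells kept in RPMI 1640 with 2 mM L-glutamine, 100 U/ml penicillin and 10% FBS at 37°C, 5% CO2. Treatments were in OptiMEM with or without FBS. MTT added to a final 0.5 mg/ml for 4 h at 37°C. Most of the medium was replaced with DMSO containing 0.01M HCl for 10 min at 37°C. A540 was normalized to the mean of untreated wells.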

## CC(=O)N[C@@H](CCCNC(=N)N)C(=O)NCCCCCC(=O)N[C@@H](CCCNC(=N)N)C(=O)NCCCCCC(=O)N[C@@H](CCCNC(=N)N)C(=O)NCCCCCC(=O)N[C@@H](CCCNC(=N)N)C(=O)NCCCCCC(=O)N[C@@H](CCCNC(=N)N)C(=O)NCCCCCC(=O)N[C@@H](CCCNC(=N)N)C(=O)NCCCCCC(=O)N[C@@H](CCCNC(=N)N)C(=O)NCCCCCC(=O)N[C@@H](CCCNC(=N)N)C(=O)NCCCCCC(=O)NCCC(=O)N1CCN(P(=O)(OC[C@@H]2CN(P(=O)(OC[C@@H]3CN(P(=O)(OC[C@@H]4CN(P(=O)(OC[C@@H]5CN(P(=O)(OC[C@@H]6CN(P(=O)(OC[C@@H]7CN(P(=O)(OC[C@@H]8CN(P(=O)(OC[C@@H]9CN(P(=O)(OC[C@@H]%10CN(P(=O)(OC[C@@H]%11CN(P(=O)(OC[C@@H]%12CN(P(=O)(OC[C@@H]%13CN(P(=O)(OC[C@@H]%14CN(P(=O)(OC[C@@H]%15CN(P(=O)(OC[C@@H]%16CN(P(=O)(OC[C@@H]%17CN(P(=O)(OC[C@@H]%18CN(P(=O)(OC[C@@H]%19CN(C(C)=O)C[C@H](n%20cnc%21c(N)ncnc%21%20)O%19)N(C)C)C[C@H](n%19ccc(N)nc%19=O)O%18)N(C)C)C[C@H](n%18cnc%19c(N)ncnc%19%18)O%17)N(C)C)C[C@H](n%17cc(C)c(=O)[nH]c%17=O)O%16)N(C)C)C[C@H](n%16cc(C)c(=O)[nH]c%16=O)O%15)N(C)C)C[C@H](n%15cnc%16c(=O)[nH]c(N)nc%16%15)O%14)N(C)C)C[C@H](n%14cnc%15c(N)ncnc%15%14)O%13)N(C)C)C[C@H](n%13ccc(N)nc%13=O)O%12)N(C)C)C[C@H](n%12cc(C)c(=O)[nH]c%12=O)O%11)N(C)C)C[C@H](n%11ccc(N)nc%11=O)O%10)N(C)C)C[C@H](n%10ccc(N)nc%10=O)O9)N(C)C)C[C@H](n9cnc%10c(N)ncnc%109)O8)N(C)C)C[C@H](n8cc(C)c(=O)[nH]c8=O)O7)N(C)C)C[C@H](n7cc(C)c(=O)[nH]c7=O)O6)N(C)C)C[C@H](n6ccc(N)nc6=O)O5)N(C)C)C[C@H](n5cc(C)c(=O)[nH]c5=O)O4)N(C)C)C[C@H](n4ccc(N)nc4=O)O3)N(C)C)C[C@H](n3ccc(N)nc3=O)O2)N(C)C)CC1 (some centres unmarked) [(RX)8−PMO]
[1]
  luciferase activity over the background: 10–15 fold
  relative nuclear antisense activity in the oligoarginine, RX, RXR and RB panels: highest nuclear antisense activities
[1]; 2 μM, OptiMEM with 10% serum, eleven conjugates with 0-8 X compared
  relative nuclear activity at 2 μM: highest activity
[1]; 5 μM
  change of luciferase activity on addition of 10% serum: nearly doubled
[1]; 5 μM, OptiMEM with 10% serum, eleven conjugates with 0-8 X compared
  relative nuclear activity at 5 μM: highest activities
pLuc705 cells [2]; 60 μM, OptiMEM with 10% serum, 24 h, mean of six data points
  cell viability: 40%
pLuc705 cells [3]
  appearance of treated cells (microscopic images): rounded and detached from the culture well
pLuc705 cells [4]
  membrane damage / PI histogram shift with 0.5 or 5 h treatment: little immediate membrane damage
  effect on membrane integrity at higher concentrations: significantly affect membrane integrity
pLuc705 cells [4]; 24 h
  effect of addition of 10% serum on membrane toxicity: significantly reduced membrane toxicity
[5]
  hemolytic activity: compatible with red blood cells
[6]
  stability (of the peptide portion) in cells: completely degraded

## NCCCCCC(=O)O [X, 6-aminohexanoic acid]
pLuc705 cells [2]
  inhibition of cell proliferation by monomers: no inhibition of cell proliferation

## N=C(N)NCCC[C@H](N)C(=O)O [arginine]
pLuc705 cells [2]
  inhibition of cell proliferation by monomers: no inhibition of cell proliferation

## RBRBRBB [(RB)3−PMO]
[1]
  luciferase activity compared with conjugates with 8 and 7 repeats: much lower luciferase activity

## RBRBRBRBRBB [(RB)5−PMO]
[1]
  luciferase activity compared with conjugates with 8 and 7 repeats: much lower luciferase activity

## RBRBRBRBRBRBRBRBB [(RB)8−PMO]
[1]; 5 μM
  change of luciferase activity on addition of 10% serum: nearly doubled
[6]
  stability (of the peptide portion) in cells: only partially degraded

## RRRRRRRRRXB [R9−PMO]
[1]
  luciferase activity in 60% serum: no activity
  reduction of luciferase activity in 10% serum: approximately 30%

## RRRRRRRRXB [R8−PMO]
[1]
  luciferase activity in 60% serum: no activity
  reduction of luciferase activity in 10% serum: approximately 30%

## RXRRXRRXRRXRXB [(RXR)4−PMOF]
pLuc705 cells [7]
  effect of higher serum concentrations on uptake: decreased

## RXRRXRRXRRXRXB [(RXR)4−PMO]
[1]
  luciferase activity over the background: 10–15 fold
  relative nuclear antisense activity in the oligoarginine, RX, RXR and RB panels: highest nuclear antisense activities
[1]; 5 μM
  change of luciferase activity on addition of 10% serum: nearly doubled
Human liver HepG2 cells
  toxicity in HepG2 cells: dose-dependent inhibition of cell proliferation
pLuc705 cells [3]
  appearance of treated cells (microscopic images): rounded and detached from the culture well
pLuc705 cells [4]
  membrane damage / PI histogram shift with 0.5 or 5 h treatment: slight shift towards the PI+ region; also recorded: little immediate membrane damage
  effect on membrane integrity at higher concentrations: significantly affect membrane integrity
pLuc705 cells [4]; 60 µM, 24 h, serum-free medium, flow cytometry
  cells in the PI+ region: 57%
pLuc705 cells [4]; 24 h
  effect of addition of 10% serum on membrane toxicity: significantly reduced membrane toxicity
[5]
  hemolytic activity: compatible with red blood cells

## RXRXRXB [(RX)3−PMO]
[1]
  luciferase activity compared with conjugates with 8 and 7 repeats: much lower luciferase activity

## RXRXRXRXRXB [(RX)5−PMO]
[1]
  luciferase activity compared with conjugates with 8 and 7 repeats: much lower luciferase activity
